Results taken from ChEMBL document CHEMBL1152541, “Staurosporine tethered peptide ligands that target cAMP-dependent protein kinase (PKA): optimization and selectivity profiling” (Bioorg Med Chem, 2009).
*1 amine or outer side, *2 acyl side, *3 side chain or, on linkers, in order; H or OH if unused. Where a SMILES comes first, the peptide text is derived from it. Bridges are numbered along the chain shown (N, C = ends). [ ]: non-standard residue; d: D form. The star is where a group is joined. Staurosporine = CO[C@@H]1[C@H](N(C)*)C[C@H]2O[C@]1(C)n1c3ccccc3c3c4c(c5c6ccccc6n2c5c31)C(=O)NC4; Suc = O=C(CCC(=O)[*:2])[*:1]; Dap = NC[C@H](N)C(=O)O; βAla = NCCC(=O)O

Key:
[1] = molecular target: MAP kinase-interacting serine/threonine-protein kinase 1 (Homo sapiens) (UniProt Q9BUB5); experiment: Binding affinity to human MKNK1 at 500 nM by cell-based competition binding assay relative to control in presence of DTT
[2] = molecular target: Tyrosine-protein kinase ABL1 (Homo sapiens) (UniProt P00519); experiment: Binding affinity to human ABL1 at 500 nM by cell-based competition binding assay relative to control in presence of DTT
Method in brief: (§1)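 Kinase binding profiling ran on a commercial (Ambit) competitive binding screen against a panel of 90 kinases. The screen used reducing conditions with 7.5 mM DTT. To withstand the DTT, the bivalent ligand was tested as its amide isostere, with the disulfide replaced. A staurosporine derivative carrying a 3 β-alanine linker was run as the reference compound.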

[3] = test system: Mast/stem cell growth factor receptor Kit (Homo sapiens), P10721 [D816V]; experiment: Binding affinity to human KIT D816V mutant at 500 nM by cell-based competition binding assay relative to control in presence of DTT
Method in brief: (§2)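 Competition binding screen (Ambit) across a panel of 90 kinases, scoring test ligand displacement of each kinase's binding relative to control. The screen ran under reducing conditions with 7.5 mM DTT.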

[4] = molecular target: MAP kinase-interacting serine/threonine-protein kinase 2 (Homo sapiens) (UniProt Q9HBH9); experiment: Binding affinity to human MKNK2 at 500 nM by cell-based competition binding assay relative to control in presence of DTT
[5] = molecular target: Glycogen synthase kinase-3 beta (Homo sapiens) (UniProt P49841); experiment: Ratio of compound to staurosporine binding affinity to human GSK3-beta in presence of DTT
[6] = molecular target: RAC-beta serine/threonine-protein kinase (Homo sapiens) (UniProt P31751); experiment: Binding affinity to human AKT2 at 500 nM by cell-based competition binding assay relative to control in presence of DTT; method in brief: as §1
[7] = molecular target: ALK tyrosine kinase receptor (Homo sapiens) (UniProt Q9UM73); experiment: Binding affinity to human ALK at 200 nM by cell-based competition binding assay relative to control in presence of DTT; method in brief: as §1
[8] = test system: Mast/stem cell growth factor receptor Kit (Homo sapiens), P10721 [V559D,T670I]; experiment: Binding affinity to human KIT V559D,T670I mutant at 200 nM by cell-based competition binding assay relative to control in presence of DTT; method in brief: as §2
[9] = test system: Tyrosine-protein kinase ABL1 (Homo sapiens), P00519 [T315I]; experiment: Binding affinity to human ABL1 T315I mutant at 200 nM by cell-based competition binding assay relative to control in presence of DTT; method in brief: as §1
[10] = molecular target: Platelet-derived growth factor receptor alpha (Homo sapiens) (UniProt P16234); experiment: Binding affinity to human PDGFRalpha at 200 nM by cell-based competition binding assay relative to control in presence of DTT
[11] = molecular target: Fibroblast growth factor receptor 2 (Homo sapiens) (UniProt P21802); experiment: Binding affinity to human FGFR2 at 200 nM by cell-based competition binding assay relative to control in presence of DTT
Method in brief: (§3)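 Commercial (Ambit) competitive kinase-binding panel of 90 kinases measured the binding profile. Run under reducing conditions of 7.5 mM DTT. Binding is expressed relative to control.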

[12] = molecular target: Dual specificity mitogen-activated protein kinase kinase 2 (Homo sapiens) (UniProt P36507); experiment: Binding affinity to human MEK2 at 200 nM by cell-based competition binding assay relative to control in presence of DTT
[13] = molecular target: Mitogen-activated protein kinase kinase kinase 4 (Homo sapiens) (UniProt Q9Y6R4); experiment: Binding affinity to human MAP3K4 at 200 nM by cell-based competition binding assay relative to control in presence of DTT; method in brief: as §2
[14] = molecular target: Vascular endothelial growth factor receptor 2 (Homo sapiens) (UniProt P35968); experiment: Binding affinity to human VEGFR2 at 200 nM by cell-based competition binding assay relative to control in presence of DTT
[15] = molecular target: Dual specificity tyrosine-phosphorylation-regulated kinase 1B (Homo sapiens) (UniProt Q9Y463); experiment: Binding affinity to human DYRK1B at 50 nM by cell-based competition binding assay relative to control in presence of DTT; method in brief: as §3
[16] = molecular target: Serine/threonine-protein kinase B-raf (Homo sapiens) (UniProt P15056); experiment: Binding affinity to human BRAF at 50 nM by cell-based competition binding assay relative to control in presence of DTT; method in brief: as §1
[17] = molecular target: Insulin receptor (Homo sapiens) (UniProt P06213); experiment: Binding affinity to human INSR at 50 nM by cell-based competition binding assay relative to control in presence of DTT; method in brief: as §2
[18] = molecular target: T1, Serine/threonine-protein kinase Chk1 (Homo sapiens) (UniProt O14757); experiment: Binding affinity to human CHEK1 at 50 nM by cell-based competition binding assay relative to control in presence of DTT; method in brief: as §3
T1 sequence (whole entry): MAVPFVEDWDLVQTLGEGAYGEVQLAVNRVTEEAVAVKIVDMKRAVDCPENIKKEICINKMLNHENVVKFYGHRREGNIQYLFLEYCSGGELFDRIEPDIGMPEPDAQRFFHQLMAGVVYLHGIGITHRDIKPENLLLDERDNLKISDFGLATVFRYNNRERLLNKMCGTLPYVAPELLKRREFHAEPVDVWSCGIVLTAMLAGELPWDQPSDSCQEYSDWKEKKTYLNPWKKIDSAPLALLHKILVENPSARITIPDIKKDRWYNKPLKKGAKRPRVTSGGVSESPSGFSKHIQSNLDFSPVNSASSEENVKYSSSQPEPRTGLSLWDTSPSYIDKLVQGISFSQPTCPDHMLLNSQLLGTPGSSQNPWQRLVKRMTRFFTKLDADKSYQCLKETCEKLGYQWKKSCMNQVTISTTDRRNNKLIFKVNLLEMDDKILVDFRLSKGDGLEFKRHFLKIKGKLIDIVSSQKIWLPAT

[19] = molecular target: MAP/microtubule affinity-regulating kinase 3 (Homo sapiens) (UniProt P27448); experiment: Binding affinity to human MARK3 at 50 nM by cell-based competition binding assay relative to control in presence of DTT; method in brief: as §2
[20] = molecular target: Tyrosine-protein kinase ABL1 (Homo sapiens) (UniProt P00519); experiment: Binding affinity to human ABL1 at 50 nM by cell-based competition binding assay relative to control in presence of DTT; method in brief: as §1
[21] = molecular target: Platelet-derived growth factor receptor beta (Homo sapiens) (UniProt P09619); experiment: Binding affinity to human PDGFRbeta at 50 nM by cell-based competition binding assay relative to control in presence of DTT
[22] = test system: Mast/stem cell growth factor receptor Kit (Homo sapiens), P10721 [D816V]; experiment: Binding affinity to human KIT D816V mutant at 50 nM by cell-based competition binding assay relative to control in presence of DTT; method in brief: as §2
[23] = molecular target: Ribosomal protein S6 kinase alpha-3 (Homo sapiens) (UniProt P51812); experiment: Binding affinity to human RPS6KA3 kinase domain 1 at 50 nM by cell-based competition binding assay relative to control in presence of DTT
[24] = molecular target: Serine/threonine-protein kinase pim-3 (Homo sapiens) (UniProt Q86V86); experiment: Binding affinity to human PIM3 at 50 nM by cell-based competition binding assay relative to control in presence of DTT

Chain of Mast/stem cell growth factor receptor Kit (Homo sapiens), P10721 [D816V] (P10721 whole entry D816V, the tested form may be a part): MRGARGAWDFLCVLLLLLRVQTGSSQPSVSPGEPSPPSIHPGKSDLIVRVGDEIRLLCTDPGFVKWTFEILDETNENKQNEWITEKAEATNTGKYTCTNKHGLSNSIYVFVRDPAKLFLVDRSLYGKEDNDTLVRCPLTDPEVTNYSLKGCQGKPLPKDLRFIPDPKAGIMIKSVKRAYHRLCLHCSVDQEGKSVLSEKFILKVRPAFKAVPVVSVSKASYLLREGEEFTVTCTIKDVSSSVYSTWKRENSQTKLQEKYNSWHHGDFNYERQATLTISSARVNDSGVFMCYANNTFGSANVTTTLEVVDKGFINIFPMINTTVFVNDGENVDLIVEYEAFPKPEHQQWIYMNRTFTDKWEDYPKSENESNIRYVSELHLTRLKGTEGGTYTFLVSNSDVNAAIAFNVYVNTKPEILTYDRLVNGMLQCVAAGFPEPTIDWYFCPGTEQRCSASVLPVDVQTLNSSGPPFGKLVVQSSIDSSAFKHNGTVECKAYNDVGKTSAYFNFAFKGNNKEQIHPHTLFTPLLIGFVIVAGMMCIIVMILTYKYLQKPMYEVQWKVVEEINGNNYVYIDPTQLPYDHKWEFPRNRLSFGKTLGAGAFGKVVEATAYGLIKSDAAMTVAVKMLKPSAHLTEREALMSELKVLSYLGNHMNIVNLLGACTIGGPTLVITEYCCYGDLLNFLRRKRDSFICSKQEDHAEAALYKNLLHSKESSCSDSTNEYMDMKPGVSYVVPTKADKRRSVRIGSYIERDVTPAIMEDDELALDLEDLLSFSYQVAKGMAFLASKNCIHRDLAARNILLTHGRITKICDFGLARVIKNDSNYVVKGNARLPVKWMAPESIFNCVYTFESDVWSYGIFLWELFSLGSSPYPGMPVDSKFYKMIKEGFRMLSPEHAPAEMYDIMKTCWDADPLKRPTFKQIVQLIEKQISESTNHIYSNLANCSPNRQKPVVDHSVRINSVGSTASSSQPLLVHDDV
Chain of Ribosomal protein S6 kinase alpha-3 (Homo sapiens) (P51812 whole entry, the tested form may be a part): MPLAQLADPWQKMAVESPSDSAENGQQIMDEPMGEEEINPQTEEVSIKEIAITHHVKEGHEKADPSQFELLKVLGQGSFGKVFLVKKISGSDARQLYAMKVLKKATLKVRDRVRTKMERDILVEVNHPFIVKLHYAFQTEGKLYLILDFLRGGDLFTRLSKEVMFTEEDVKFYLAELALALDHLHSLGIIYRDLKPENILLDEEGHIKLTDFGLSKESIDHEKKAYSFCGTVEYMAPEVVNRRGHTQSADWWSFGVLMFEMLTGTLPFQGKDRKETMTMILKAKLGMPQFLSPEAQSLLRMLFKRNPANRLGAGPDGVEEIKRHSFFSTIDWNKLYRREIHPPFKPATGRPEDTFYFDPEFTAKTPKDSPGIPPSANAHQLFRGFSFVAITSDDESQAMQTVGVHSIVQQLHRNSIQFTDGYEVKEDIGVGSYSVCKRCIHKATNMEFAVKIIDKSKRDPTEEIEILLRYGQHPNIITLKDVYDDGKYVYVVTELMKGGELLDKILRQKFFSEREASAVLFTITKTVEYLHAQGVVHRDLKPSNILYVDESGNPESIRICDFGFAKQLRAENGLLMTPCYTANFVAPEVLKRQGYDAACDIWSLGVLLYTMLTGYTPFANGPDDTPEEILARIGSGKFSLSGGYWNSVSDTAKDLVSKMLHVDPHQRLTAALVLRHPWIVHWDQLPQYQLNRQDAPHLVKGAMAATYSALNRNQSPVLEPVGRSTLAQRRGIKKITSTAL
Chain of Fibroblast growth factor receptor 2 (Homo sapiens) (P21802 22-821 limits assumed): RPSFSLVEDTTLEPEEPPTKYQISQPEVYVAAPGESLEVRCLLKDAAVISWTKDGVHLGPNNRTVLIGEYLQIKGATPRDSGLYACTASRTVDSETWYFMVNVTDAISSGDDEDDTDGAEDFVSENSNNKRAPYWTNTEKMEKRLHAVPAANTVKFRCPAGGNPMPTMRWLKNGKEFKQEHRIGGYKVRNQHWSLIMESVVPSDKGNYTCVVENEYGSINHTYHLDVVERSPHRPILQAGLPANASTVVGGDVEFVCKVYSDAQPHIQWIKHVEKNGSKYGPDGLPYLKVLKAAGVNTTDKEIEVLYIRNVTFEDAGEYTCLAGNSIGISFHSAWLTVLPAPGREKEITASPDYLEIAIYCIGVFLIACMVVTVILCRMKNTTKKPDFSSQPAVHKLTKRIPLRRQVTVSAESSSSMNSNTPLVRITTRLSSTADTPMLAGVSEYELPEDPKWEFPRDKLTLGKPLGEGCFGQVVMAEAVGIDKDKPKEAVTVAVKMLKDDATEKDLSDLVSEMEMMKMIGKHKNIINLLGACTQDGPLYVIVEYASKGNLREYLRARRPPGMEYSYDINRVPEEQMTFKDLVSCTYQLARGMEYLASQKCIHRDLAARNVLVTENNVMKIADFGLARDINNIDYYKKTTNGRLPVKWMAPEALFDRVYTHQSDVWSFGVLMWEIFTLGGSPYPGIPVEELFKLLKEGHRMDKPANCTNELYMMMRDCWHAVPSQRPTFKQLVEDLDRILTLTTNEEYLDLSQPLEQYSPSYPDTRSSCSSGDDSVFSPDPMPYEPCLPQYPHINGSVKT
Chain of MAP/microtubule affinity-regulating kinase 3 (Homo sapiens) (P27448 whole entry, looked up): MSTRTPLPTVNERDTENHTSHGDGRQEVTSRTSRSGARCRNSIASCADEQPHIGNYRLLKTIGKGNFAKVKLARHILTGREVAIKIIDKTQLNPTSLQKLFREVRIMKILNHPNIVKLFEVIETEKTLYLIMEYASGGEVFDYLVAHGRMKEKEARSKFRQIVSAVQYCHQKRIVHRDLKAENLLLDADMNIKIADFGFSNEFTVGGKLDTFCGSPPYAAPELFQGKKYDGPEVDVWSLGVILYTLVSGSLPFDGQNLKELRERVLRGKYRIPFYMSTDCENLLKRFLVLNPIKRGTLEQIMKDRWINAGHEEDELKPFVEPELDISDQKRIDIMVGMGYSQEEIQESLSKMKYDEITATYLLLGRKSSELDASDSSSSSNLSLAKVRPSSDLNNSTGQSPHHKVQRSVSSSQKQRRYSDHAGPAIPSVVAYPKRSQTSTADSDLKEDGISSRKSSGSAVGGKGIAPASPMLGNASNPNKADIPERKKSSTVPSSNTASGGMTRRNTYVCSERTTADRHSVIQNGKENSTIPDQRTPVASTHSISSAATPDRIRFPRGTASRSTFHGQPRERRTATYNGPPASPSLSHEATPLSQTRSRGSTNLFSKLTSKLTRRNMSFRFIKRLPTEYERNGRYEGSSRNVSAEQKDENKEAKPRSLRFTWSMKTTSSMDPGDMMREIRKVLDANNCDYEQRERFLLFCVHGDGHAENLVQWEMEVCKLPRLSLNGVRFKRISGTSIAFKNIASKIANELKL
Chain of Serine/threonine-protein kinase B-raf (Homo sapiens) (P15056 whole entry): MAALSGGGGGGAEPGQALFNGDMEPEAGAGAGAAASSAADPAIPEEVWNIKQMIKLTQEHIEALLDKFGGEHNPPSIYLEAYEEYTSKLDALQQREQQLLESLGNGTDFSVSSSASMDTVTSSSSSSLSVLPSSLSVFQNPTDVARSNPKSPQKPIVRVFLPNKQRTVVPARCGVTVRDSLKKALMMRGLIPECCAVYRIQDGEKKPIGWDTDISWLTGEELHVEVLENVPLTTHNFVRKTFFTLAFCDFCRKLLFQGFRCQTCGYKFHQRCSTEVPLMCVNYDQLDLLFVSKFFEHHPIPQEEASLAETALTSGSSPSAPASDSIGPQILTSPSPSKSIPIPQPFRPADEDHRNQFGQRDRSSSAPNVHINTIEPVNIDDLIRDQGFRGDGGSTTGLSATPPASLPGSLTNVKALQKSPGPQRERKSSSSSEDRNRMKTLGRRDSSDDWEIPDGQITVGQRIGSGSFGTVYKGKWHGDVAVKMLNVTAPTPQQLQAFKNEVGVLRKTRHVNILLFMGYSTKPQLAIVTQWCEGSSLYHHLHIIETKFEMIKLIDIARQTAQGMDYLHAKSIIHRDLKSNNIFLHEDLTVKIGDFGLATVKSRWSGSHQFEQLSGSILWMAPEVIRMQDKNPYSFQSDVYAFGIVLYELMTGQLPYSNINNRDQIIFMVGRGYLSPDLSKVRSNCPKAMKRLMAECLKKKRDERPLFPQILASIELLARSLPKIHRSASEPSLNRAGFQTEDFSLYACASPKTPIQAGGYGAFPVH
Chain of Dual specificity tyrosine-phosphorylation-regulated kinase 1B (Homo sapiens) (Q9Y463 whole entry, looked up): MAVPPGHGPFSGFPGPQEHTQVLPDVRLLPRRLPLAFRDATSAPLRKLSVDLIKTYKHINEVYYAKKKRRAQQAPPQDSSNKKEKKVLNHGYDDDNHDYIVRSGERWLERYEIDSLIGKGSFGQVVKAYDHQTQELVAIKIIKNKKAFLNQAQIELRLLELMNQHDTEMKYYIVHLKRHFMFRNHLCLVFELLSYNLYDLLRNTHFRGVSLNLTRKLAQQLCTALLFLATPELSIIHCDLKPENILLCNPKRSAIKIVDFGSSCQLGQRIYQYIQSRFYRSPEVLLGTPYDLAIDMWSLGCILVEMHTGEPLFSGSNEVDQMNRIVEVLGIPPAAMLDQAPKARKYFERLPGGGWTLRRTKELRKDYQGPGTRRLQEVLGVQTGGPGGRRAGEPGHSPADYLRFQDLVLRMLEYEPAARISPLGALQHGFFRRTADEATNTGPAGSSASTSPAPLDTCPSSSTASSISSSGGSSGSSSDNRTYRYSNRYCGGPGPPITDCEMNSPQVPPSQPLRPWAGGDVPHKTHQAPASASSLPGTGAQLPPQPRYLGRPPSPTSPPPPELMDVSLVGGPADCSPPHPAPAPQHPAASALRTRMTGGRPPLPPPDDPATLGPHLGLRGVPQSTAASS
Chain of Dual specificity mitogen-activated protein kinase kinase 2 (Homo sapiens) (P36507 whole entry): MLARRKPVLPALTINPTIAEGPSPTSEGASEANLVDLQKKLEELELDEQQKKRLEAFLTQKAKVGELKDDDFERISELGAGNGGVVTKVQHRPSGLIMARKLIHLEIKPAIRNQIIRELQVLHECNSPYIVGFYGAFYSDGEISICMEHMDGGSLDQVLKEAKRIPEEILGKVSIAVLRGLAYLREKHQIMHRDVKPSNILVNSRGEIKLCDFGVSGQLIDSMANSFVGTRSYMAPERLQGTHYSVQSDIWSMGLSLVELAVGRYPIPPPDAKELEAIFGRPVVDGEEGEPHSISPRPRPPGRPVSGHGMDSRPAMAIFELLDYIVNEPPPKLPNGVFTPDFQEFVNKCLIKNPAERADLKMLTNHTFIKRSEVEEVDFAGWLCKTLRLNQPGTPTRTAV

## CO[C@@H]1[C@H](N(C)C(=O)CCC(=O)NCCC(=O)NCCC(=O)NCCC(N)=O)C[C@H]2O[C@]1(C)n1c3ccccc3c3c4c(c5c6ccccc6n2c5c31)C(=O)NC4
[1]
  Activity: 82%
[2]
  Activity: 68%
[3]
  Activity: 1%
[4]
  Activity: 39%
[5]
  Selectivity ratio: 7
[6]
  Activity: 37%

## CO[C@@H]1[C@H](N(C)C(=O)CCC(=O)NCCC(=O)NCCC(=O)NCCC(=O)NCCC(=O)NCCC(=O)NCCC(=O)NCCC(=O)N[C@H]2CSSC[C@@H](C(=O)NCC(N)=O)NC(=O)CNC(=O)[C@H](Cc3ccccc3)NC(=O)[C@H](C(C)C)NC(=O)[C@H](CCCNC(=N)N)NC(=O)[C@H](Cc3ccccc3)NC(=O)[C@H](C(C)C)NC2=O)C[C@H]2O[C@]1(C)n1c3ccccc3c3c4c(c5c6ccccc6n2c5c31)C(=O)NC4 ({Staurosporine-Suc-βAla-βAla-βAla-βAla-βAla-βAla-βAla}-CVFRVFGCG-NH2; disulfide 1-8)
[7]
  Activity: 60%
[8]
  Activity: 4.1%
[9]
  Activity: 78%
[10]
  Activity: 41%
[11]
  Activity: 66%
[12]
  Activity: 100%
[13]
  Activity: 94%
[14]
  Activity: 73%

## CO[C@@H]1[C@H](N(C)C(=O)CCC(=O)NCCC(=O)NCCC(=O)NCCC(=O)NCCC(=O)NCCC(=O)NCCC(=O)NCCC(=O)N[C@H]2CNC(=O)C[C@@H](C(N)=O)NC(=O)CNC(=O)[C@H](Cc3ccccc3)NC(=O)[C@H](C(C)C)NC(=O)[C@H](CCCNC(=N)N)NC(=O)[C@H](Cc3ccccc3)NC(=O)[C@H](C(C)C)NC2=O)C[C@H]2O[C@]1(C)n1c3ccccc3c3c4c(c5c6ccccc6n2c5c31)C(=O)NC4 ({Staurosporine-Suc-βAla-βAla-βAla-βAla-βAla-βAla-βAla}-[Dap]VFRVFGD-NH2; lactam 1-8)
[15]
  Activity: 79%
[16]
  Activity: 96%
[17]
  Activity: 92%
[18]
  Activity: 91%
[19]
  Activity: 61%
[20]
  Activity: 94%
[21]
  Activity: 23%
[22]
  Activity: 6.5%
[23]
  Activity: 100%
[24]
  Activity: 66%
